From paper PMC4168221 (Clinical Drug Investigation, 2014)
Read-outs that look alike come from different tables or passages of the source.

Type: in vivo, human (Japanese patients with type 2 diabetes mellitus)
Conditions: for AUC∞ / C max / CL/F / Vd/F / t ½: mean (SD); for t max: median (range)
Outline: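 Single oral dose (100 or 200 mg) given before breakfast in a two-period crossover. Blood was drawn pre-dose and at 0.5–72 h (13 samples) into K2EDTA, iced, centrifuged, and plasma stored at −20 °C. Parent drug was measured by HPLC–MS/MS (1–2,000 ng/mL). Metabolites were measured by acetonitrile precipitation then HPLC–MS/MS (5–10,000 ng/mL). Group ratios are least square means with 90 % CI.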

[1] = canagliflozin 100 mg single dose
[2] = canagliflozin 100 mg single dose, moderate renal impairment (n = 12)
[3] = canagliflozin 100 mg, moderate renal impairment (n = 12)
[4] = canagliflozin 100 mg, normal renal function or mild renal impairment (n = 12)
[5] = canagliflozin 200 mg single dose
[6] = canagliflozin 200 mg single dose, moderate renal impairment (n = 12)
[7] = canagliflozin 200 mg, moderate renal impairment (n = 12)
[8] = canagliflozin 200 mg, normal renal function or mild renal impairment (n = 12)

SMILES: Cc1ccc([C@@H]2O[C@H](CO)[C@@H](O)[C@H](O)[C@H]2O)cc1Cc1ccc(-c2ccc(F)cc2)s1 [Canagliflozin, canagliflozin]
- time to reach maximum concentration (C max), median (100 and 200 mg single doses): ≤ 1 h
- AUC∞ ratio (90 % CI) of least square means, moderate renal impairment relative to normal renal function or mild renal impairment [1]: 1.258 (1.061–1.490)
- C max ratio (90 % CI) of least square means, moderate renal impairment relative to normal renal function or mild renal impairment [1]: 0.982 (0.821–1.173)
- AUC∞ ratio (90 % CI) of least square means, moderate renal impairment relative to normal renal function or mild renal impairment (canagliflozin 100 mg single dose, listed as canagliflozin): 1.258 [1.061–1.490]
- AUC∞ [2]: 8,766 (2551) ng·h/mL
- C max [2]: 1,197.13 (310.56) ng/mL
- CL/F [3]: 12.15 (2.87) L/h
- Vd/F [3]: 264 (81) L
- t ½ [3]: 15.50 (4.35) h
- t max [3]: 1.0 (1.0–3.0) h
- CL/F [4]: 15.24 (3.65) L/h
- Vd/F [4]: 269 (66) L
- t ½ [4]: 12.58 (3.14) h
- t max [4]: 1.0 (1.0–3.0) h
- AUC∞ ratio (90 % CI) of least square means, moderate renal impairment relative to normal renal function or mild renal impairment [5]: 1.216 (1.026–1.441)
- C max ratio (90 % CI) of least square means, moderate renal impairment relative to normal renal function or mild renal impairment [5]: 0.989 (0.827–1.182)
- AUC∞ ratio (90 % CI) of least square means, moderate renal impairment relative to normal renal function or mild renal impairment (canagliflozin 200 mg single dose, listed as canagliflozin): 1.216 [1.026–1.441]
- AUC∞ [6]: 17,835 (4434) ng·h/mL
- C max [6]: 2,333.36 (414.90) ng/mL
- CL/F [7]: 11.73 (2.36) L/h
- Vd/F [7]: 242 (67) L
- t ½ [7]: 15.15 (6.68) h
- t max [7]: 1.0 (1.0–2.0) h
- CL/F [8]: 14.43 (3.73) L/h
- Vd/F [8]: 244 (53) L
- t ½ [8]: 12.10 (2.66) h
- t max [8]: 1.0 (1.0–6.0) h
- half-life (t ½) (patients with normal or mild renal impairment, both doses): over 12 h
- AUC from time zero to 24 h (single dose of 100 mg, Japanese population with mild or no renal impairment): 5,645 ng·h/mL
